# Laboratory results taken from ChEMBL document CHEMBL1126762, “Synthesis and anaerobic activity of novel 1-carba-1-dethiacephalosporins” (J Med Chem, 1993).
# Test system: Eikenella corrodens
# Test: Antibacterial activity against anaerobic Bacteroides corrodens 1874
# Type: functional
# Settings: not given
# Summary of the method: (§1)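 MIC by agar dilution following the NCCLS M11-A2 (2nd ed.) procedure for antimicrobial testing of anaerobic bacteria.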
row,Compound,MIC
1,CO[C@@]1(NC(=O)Cc2cccs2)C(=O)N2C(C(=O)O)=C(COC(N)=O)CS[C@@H]21 [CEFOXITIN],4 µg/mL

# Test system: Phocaeicola vulgatus
# Test: Antibacterial activity against anaerobic Bacteroides vulgatus 1211
# Type: functional
# Settings: not given
# Summary of the method: as §1
row,Compound,MIC
1,CO[C@@]1(NC(=O)Cc2cccs2)C(=O)N2C(C(=O)O)=C(COC(N)=O)CS[C@@H]21 [CEFOXITIN],8 µg/mL

# Test system: Bacteroides thetaiotaomicron
# Test: Antibacterial activity against anaerobic Bacteroides thetaiotaomicron 1438
# Type: functional
# Settings: not given
# Summary of the method: as §1
row,Compound,MIC
1,CO[C@@]1(NC(=O)Cc2cccs2)C(=O)N2C(C(=O)O)=C(COC(N)=O)CS[C@@H]21 [CEFOXITIN],2 µg/mL

# Test system: Prevotella melaninogenica
# Test: Antibacterial activity against anaerobic Bacteroides melaninogenicus 1856/28
# Type: functional
# Settings: not given
# Summary of the method: as §1
row,Compound,MIC
1,CO[C@@]1(NC(=O)Cc2cccs2)C(=O)N2C(C(=O)O)=C(COC(N)=O)CS[C@@H]21 [CEFOXITIN],4 µg/mL

# Test system: Prevotella melaninogenica
# Test: Antibacterial activity against anaerobic Bacteroides melaninogenicus 2736
# Type: functional
# Settings: not given
# Summary of the method: as §1
row,Compound,MIC
1,CO[C@@]1(NC(=O)Cc2cccs2)C(=O)N2C(C(=O)O)=C(COC(N)=O)CS[C@@H]21 [CEFOXITIN],8 µg/mL

# Test system: Bacteroides fragilis
# Test: Antibacterial activity against anaerobic Bacteroides fragilis 111
# Type: functional
# Settings: not given
# Summary of the method: as §1
row,Compound,MIC
1,CO[C@@]1(NC(=O)Cc2cccs2)C(=O)N2C(C(=O)O)=C(COC(N)=O)CS[C@@H]21 [CEFOXITIN],8 µg/mL

# Test system: Bacteroides fragilis
# Test: Antibacterial activity against anaerobic
# Type: functional
# Settings: not given
# Summary of the method: as §1
row,Compound,MIC
1,CO[C@@]1(NC(=O)Cc2cccs2)C(=O)N2C(C(=O)O)=C(COC(N)=O)CS[C@@H]21 [CEFOXITIN],4 µg/mL

# Test system: Bacteroides fragilis
# Test: Antibacterial activity against anaerobic Bacteroides fragilis 1936B
# Type: functional
# Settings: not given
# Summary of the method: as §1
row,Compound,MIC
1,CO[C@@]1(NC(=O)Cc2cccs2)C(=O)N2C(C(=O)O)=C(COC(N)=O)CS[C@@H]21 [CEFOXITIN],8 µg/mL

# Test system: Clostridioides difficile
# Test: Antibacterial activity against anaerobic Clostridium difficile 2994 strain
# Type: functional
# Settings: not given
# Summary of the method: as §1
row,Compound,MIC
1,CO[C@@]1(NC(=O)Cc2cccs2)C(=O)N2C(C(=O)O)=C(COC(N)=O)CS[C@@H]21 [CEFOXITIN],32 µg/mL

# Test system: Clostridium perfringens
# Test: Antibacterial activity against anaerobic Clostridium perfringens 81
# Type: functional
# Settings: not given
# Summary of the method: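 Agar dilution MIC following NCCLS document M11-A2 (Vol. 10, no. 15), the method for antimicrobial testing of anaerobic bacteria; value reported as minimum inhibitory concentration.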
row,Compound,MIC
1,CO[C@@]1(NC(=O)Cc2cccs2)C(=O)N2C(C(=O)O)=C(COC(N)=O)CS[C@@H]21 [CEFOXITIN],2 µg/mL

# Test system: Clostridium septicum
# Test: Antibacterial activity against anaerobic Clostridium septicum 1128
# Type: functional
# Settings: not given
# Summary of the method: as §1
row,Compound,MIC
1,CO[C@@]1(NC(=O)Cc2cccs2)C(=O)N2C(C(=O)O)=C(COC(N)=O)CS[C@@H]21 [CEFOXITIN],4 µg/mL

# Test system: Escherichia coli
# Test: Antibacterial activity against aerobic Escherichia coli EC14
# Type: functional
# Settings: not given
# Summary of the method: (§2)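 MIC by agar dilution following the NCCLS M7-A2 (2nd ed.) procedure for bacteria that grow aerobically.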
row,Compound,MIC
1,CO[C@@]1(NC(=O)Cc2cccs2)C(=O)N2C(C(=O)O)=C(COC(N)=O)CS[C@@H]21 [CEFOXITIN],2 µg/mL

# Test system: not listed separately
# Test: Antibacterial activity against anaerobic Eubacterium aerofaciens 1235
# Type: functional
# Settings: Collinsella aerofaciens
# Summary of the method: as §1
row,Compound,MIC
1,CO[C@@]1(NC(=O)Cc2cccs2)C(=O)N2C(C(=O)O)=C(COC(N)=O)CS[C@@H]21 [CEFOXITIN],8 µg/mL

# Test system: Klebsiella aerogenes
# Test: Antibacterial activity against aerobic Enterobacter aerogenes C32
# Type: functional
# Settings: not given
# Summary of the method: as §2
row,Compound,MIC
1,CO[C@@]1(NC(=O)Cc2cccs2)C(=O)N2C(C(=O)O)=C(COC(N)=O)CS[C@@H]21 [CEFOXITIN],> 128 µg/mL

# Test system: not listed separately
# Test: Antibacterial activity against anaerobic Fusobacterium symbiosum 1470
# Type: functional, fusobacterium symbosium
# Settings: not given
# Summary of the method: as §1
row,Compound,MIC
1,CO[C@@]1(NC(=O)Cc2cccs2)C(=O)N2C(C(=O)O)=C(COC(N)=O)CS[C@@H]21 [CEFOXITIN],8 µg/mL

# Test system: Fusobacterium necrophorum
# Test: Antibacterial activity against anaerobic Fusobacterium necrophorum 6054A
# Type: functional
# Settings: not given
# Summary of the method: as §1
row,Compound,MIC
1,CO[C@@]1(NC(=O)Cc2cccs2)C(=O)N2C(C(=O)O)=C(COC(N)=O)CS[C@@H]21 [CEFOXITIN],≤ 0.5 µg/mL

# Test system: Haemophilus influenzae
# Test: Antibacterial activity against aerobic Haemophilus influenzae RES 76
# Type: functional
# Settings: not given
# Summary of the method: as §2
row,Compound,MIC
1,CO[C@@]1(NC(=O)Cc2cccs2)C(=O)N2C(C(=O)O)=C(COC(N)=O)CS[C@@H]21 [CEFOXITIN],2 µg/mL

# Test system: Klebsiella pneumoniae
# Test: Antibacterial activity against aerobic Klebsiella pneumoniae X26
# Type: functional
# Settings: not given
# Summary of the method: as §2
row,Compound,MIC
1,CO[C@@]1(NC(=O)Cc2cccs2)C(=O)N2C(C(=O)O)=C(COC(N)=O)CS[C@@H]21 [CEFOXITIN],1 µg/mL

# Test system: Peptostreptococcus anaerobius
# Test: Antibacterial activity against anaerobic Peptostreptococcus anaerobius 1451
# Type: functional
# Settings: not given
# Summary of the method: as §1
row,Compound,MIC
1,CO[C@@]1(NC(=O)Cc2cccs2)C(=O)N2C(C(=O)O)=C(COC(N)=O)CS[C@@H]21 [CEFOXITIN],2 µg/mL

# Test system: not listed separately
# Test: Antibacterial activity against anaerobic Peptostreptococcus intermedius 1264
# Type: functional
# Settings: not given
# Summary of the method: as §1
row,Compound,MIC
1,CO[C@@]1(NC(=O)Cc2cccs2)C(=O)N2C(C(=O)O)=C(COC(N)=O)CS[C@@H]21 [CEFOXITIN],2 µg/mL

# Test system: Pseudomonas aeruginosa
# Test: Antibacterial activity against aerobic Pseudomonas aeruginosa X239 strain
# Type: functional
# Settings: not given
# Summary of the method: as §2
row,Compound,MIC
1,CO[C@@]1(NC(=O)Cc2cccs2)C(=O)N2C(C(=O)O)=C(COC(N)=O)CS[C@@H]21 [CEFOXITIN],> 128 µg/mL

# Test system: not listed separately
# Test: Antibacterial activity against anaerobic Peptococcus asaccharolyticus 1302
# Type: functional
# Settings: Peptoniphilus asaccharolyticus
# Summary of the method: as §1
row,Compound,MIC
1,CO[C@@]1(NC(=O)Cc2cccs2)C(=O)N2C(C(=O)O)=C(COC(N)=O)CS[C@@H]21 [CEFOXITIN],≤ 0.5 µg/mL

# Test system: Anaerococcus prevotii
# Test: Antibacterial activity against anaerobic Peptococcus prevoti 1281
# Type: functional
# Settings: not given
# Summary of the method: as §1
row,Compound,MIC
1,CO[C@@]1(NC(=O)Cc2cccs2)C(=O)N2C(C(=O)O)=C(COC(N)=O)CS[C@@H]21 [CEFOXITIN],1 µg/mL

# Test system: Cutibacterium acnes
# Test: Antibacterial activity against anaerobic Propionibacterium acnes 79
# Type: functional
# Settings: not given
# Summary of the method: as §1
row,Compound,MIC
1,CO[C@@]1(NC(=O)Cc2cccs2)C(=O)N2C(C(=O)O)=C(COC(N)=O)CS[C@@H]21 [CEFOXITIN],2 µg/mL

# Test system: Staphylococcus epidermidis
# Test: Antibacterial activity against aerobic Staphylococcus epidermidis 222
# Type: functional
# Settings: not given
# Summary of the method: as §2
row,Compound,MIC
1,CO[C@@]1(NC(=O)Cc2cccs2)C(=O)N2C(C(=O)O)=C(COC(N)=O)CS[C@@H]21 [CEFOXITIN],4 µg/mL

# Test system: Streptococcus pneumoniae
# Test: Antibacterial activity against aerobic Streptococcus pneumoniae PARK
# Type: functional
# Settings: not given
# Summary of the method: as §2
row,Compound,MIC
1,CO[C@@]1(NC(=O)Cc2cccs2)C(=O)N2C(C(=O)O)=C(COC(N)=O)CS[C@@H]21 [CEFOXITIN],0.5 µg/mL

# Test system: Staphylococcus aureus
# Test: Antibacterial activity against aerobic Staphylococcus aureus X1.1 strain
# Type: functional
# Settings: not given
# Summary of the method: as §2
row,Compound,MIC
1,CO[C@@]1(NC(=O)Cc2cccs2)C(=O)N2C(C(=O)O)=C(COC(N)=O)CS[C@@H]21 [CEFOXITIN],4 µg/mL
